Source: PubChem BioAssay
Rows were chosen to be rich in hits. Some 1.9% of all compounds tested hit in one or more screens of this group.
FN deposition inh: fibronectin deposition inhibition; hit rate 0.086% among 350,000; AH1F fibroblasts, Alexa488-fibronectin deposition fluorescence, overnight; inhibition, % at 12.6 µM;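 active means mean inhibition across replicates of 30% or more, regardless of how many single replicates reach that level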;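 further: positive control wells lacked labelled fibronectin entirely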
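Assay system: AH1F fibroblasts assembling fluorescent fibronectin matrix; Amount: 10000 AH1F cells per well; Buffer or medium: DMEM, 2% serum; Probe or stimulus: Alexa488-fibronectin, 24 nM final in well; Doses: single compound dose, delivered by pin transfer; Incubation: 1 h adhesion, overnight exposure; Measured by: fluorescence 485/525 nm; Read-out: fibronectin deposition inhibition.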
DENV2 CPE rescue: inhibitors of DENV2 cytopathic effect; DENV2-infected cells, cytopathic effect rescue, plate reader; CPE inhibition, % at 9.99 µM; hit rate 1.7% among 350,000; AID 651640; in the data active means CPE inhibition above about 20%, passing the limit was not always enough; tested in BHK-21 cells;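 further: 0% = median of neutral control wells and 100% = median of positive control wells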
PGC1a acetyl inh: PGC1a acetylation modulation, inhibitor mode; inhibition, % at 15.6 µM; U2OS PGC1a acetylation, AlphaScreen anti-acetyl-lysine; with virally co-expressed GCN5 acetyltransferase; hit rate 0.17% among 350,000; AID 651687;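 active means every replicate shows inhibition of at least 40%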;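 further: 0% = neutral control wells and 100% = positive control wells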
Cneo AK release: causes C. neoformans cell lysis. lysis activity, % at 15 µM. adenylate kinase release luminescence, 4 h; normalised: neutral wells 0, clomiphene wells 100. hit rate 0.2% among 360,000;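 active means mean lysis activity across replicates of at least 80%, whatever share of replicates individually reach that level; inactive means mean lysis activity below 80%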
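Schedule: static 4 h at 37 °C with compound, 1 h detection; system: C. neoformans cells; benchmarks: Clomiphene as positive control; buffer or medium: fresh YPD medium; measure: luminescence rise reflecting yeast cell lysis; measured by: luminescent adenylate kinase detection reagent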
CFTR F508del cor: CFTR F508del correction in bronchial cells | CFBE cells, YFP halide quenching; stimulated with forskolin plus potentiator P3; % fluorescence drop versus neutral controls | activity (quench increase), % at 7.58 µM | hit rate 0.36% among 350,000 | AID 720511;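 active means mean added fluorescence quench of at least 8% versus neutral control, with both replicates also reaching 8%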;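 further: cells transiently co-express mutant CFTR-F508del with the halide-sensitive YFP; corrector assay measuring rescue of mutant channel to the surface after 24 h compound exposure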
XiGFP reactiv: X-chromosome reactivation activator; XiGFP mouse fibroblasts, % GFP-positive cells imaging, 3 d; cells co-treated with 5-aza-dC sensitizer; scaled so ellipticine positive control = 100%; activation, % at 7.58 µM; hit rate 0.055% among 360,000;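 active means mean normalized replicate activation at least 10% and every replicate at or above 10%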;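 further: 0% = median of on-plate neutral control wells and 100% = ellipticine 6 µM median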
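Material: XiGFP fibroblasts, SV40-immortalized. Buffer or medium: DMEM plus 5-aza-dC sensitizer. Compound: single concentration per compound, delivered by pin transfer. Times: 3 days compound exposure. Controls: ellipticine 6 µM.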
Starred values were filed as active, the others as inactive; ? = inconclusive; nt = not tested or not shown.

SMILES	FN deposition inh	DENV2 CPE rescue	PGC1a acetyl inh	Cneo AK release	CFTR F508del cor	XiGFP reactiv
COc1ccc(NC(=O)N[C@H]2CC[C@H](CC(=O)NC3CCC3)O[C@H]2CO)cc1	nt	?	-8	68	0	0
CNC(=O)C[C@@H]1CC[C@H]2[C@@H](COc3ccc(NC(=O)Nc4ccc(F)cc4)cc3C(=O)N2C)O1	3	11	-2	-3	-2	0
O=C(NC[C@H]1N[C@H](CO)[C@@H]1c1ccc(C2=CCCCC2)cc1)c1ccc(F)cc1	-18	44*	-28	13	-7	0
COCC(=O)N1CC2(C1)CN(Cc1cccc(OC)c1)[C@H](CO)c1c2c2ccc(OC)cc2n1C	nt	3	-5	nt	0	0
C/C(N)=C(/C#N)C(=O)CSc1nnc(Cc2ccccc2F)n1N	1	54*	6	5	-4	0
C[C@H]1CCCCO[C@H](CN(C)C(=O)Cc2ccccc2)[C@@H](C)CN([C@@H](C)CO)C(=O)c2cc(NS(=O)(=O)c3ccc(Cl)cc3)ccc2O1	-7	28*	6	-1	-3	1
O=C(COC(=O)CNC(=O)c1ccc(Cl)cc1)Nc1ncc(C(F)(F)F)cc1Cl	-1	76*	nt	nt	nt	0
Nc1[nH]c(C(=O)c2ccc(Br)cc2)c(-c2ccc(Br)cc2)c1C(=O)NCCc1c[nH]c2ccccc12	-6	3	nt	nt	1	0
C[C@@H]1CN([C@H](C)CO)C(=O)c2cc(NS(=O)(=O)c3ccc(F)cc3)ccc2O[C@@H](C)CCCCO[C@H]1CN(C)Cc1ccc2c(c1)OCO2	-7	0	-6	12	3	0
O=C(C[C@@H]1C[C@H]2c3cc(NC(=O)Nc4ccccc4F)ccc3O[C@H]2[C@H](CO)O1)NC1CCCC1	9	-11	-16	1	-2	0
CC(C)NC(=O)Nc1ccc2c(c1)CC(=O)N([C@@H](C)CO)C[C@H](C)[C@H](CN(C)Cc1ccc3c(c1)OCO3)O2	nt	8	-5	107*	-1	0
CC(C)NC(=O)N(C)C[C@H]1Oc2c(NC(=O)c3nc4ccccc4s3)cccc2C(=O)N([C@H](C)CO)C[C@@H]1C	nt	?	0	52	4	2
CC(C)(C)c1ccc(NC(=O)NC2CCCc3ccccc32)cc1 (configuration not stated)	6	39*	-7	0	-2	0
COCC#Cc1ccc2c(c1)O[C@@H](CN(C)C(=O)Nc1ccccc1F)[C@H](C)CN([C@@H](C)CO)S2(=O)=O	nt	90*	-9	1	3	0
O=C(C[C@@H]1C=C[C@@H](NC(=O)c2ccncc2)[C@H](CO)O1)NCc1ccncn1	nt	-9	6	nt	1	0
C[C@@H]1CN([C@H](C)CO)C(=O)c2cc(NS(=O)(=O)c3cn(C)cn3)ccc2O[C@H]1CN(C)C(=O)Nc1cccc2ccccc12	2	-1	-7	100*	-2	0
CO[C@@H]1CN(C)C(=O)c2cc(C#N)ccc2OCC[C@@H]2CC[C@@H](OC)[C@@H](CN(C)C(=O)[C@H]1C)O2	-5	1	nt	5	nt	0
C/C(=N\NC(=O)c1ccccc1)c1ccc2c(c1)OCO2	-5	nt	-11	2	nt	nt
CCCNC(=O)N[C@H]1CC[C@@H](CCn2cc(-c3cccc(F)c3)nn2)O[C@H]1CO	-13	56*	-7	-3	4	0
COc1ccc(C2NC(=S)NC3=C2CCCC3=C2SCCS2)cc1 (configuration not stated)	6	8	45*	4	11*	1
CC(C)c1nc2sc3c(NCc4ccccc4)ncnc3c2c2c1COC(C)(C)C2	nt	nt	1	2	nt	nt
CC(C)NC(=O)Nc1ccc2c(c1)C(=O)N([C@H](C)CO)C[C@@H](C)[C@H](CN(C)C(=O)Nc1ccc(C(F)(F)F)cc1)OCCCC[C@@H](C)O2	nt	50*	10	55	8	0
CCS(=O)(=O)N1CCCCN2[C@H](CO)[C@@H](c3ccc(C#CC(C)(C)O)cc3)[C@H]2C1	nt	22*	2	0	-1	0
COc1ccc2c3c([nH]c2c1)[C@@H](CO)N(C)CC31CN(S(=O)(=O)c2ccc(C)cc2)C1	nt	-9	6	nt	-2	0
N#C[C@@H]1[C@@H](c2ccccc2C2=CCCC2)[C@H](CO)N1C(=O)C1CCOCC1	0	1	-7	nt	-2	0
SMILES	FN deposition inh	DENV2 CPE rescue	PGC1a acetyl inh	Cneo AK release	CFTR F508del cor	XiGFP reactiv
COc1ccc2c3c(n(C)c2c1)[C@@H](CO)N(Cc1nccs1)CC31CCN(C(=O)CC2CC2)CC1	nt	nt	nt	nt	nt	0
CCOC(=O)C(=Cc1ccc(N(C)C)cc1)C(=O)c1ccccc1	-7	1	nt	nt	-1	1
C[C@H](CO)N1C[C@H](C)[C@H](CN(C)Cc2ccncc2)OCCCC[C@H](C)Oc2ccc(NS(=O)(=O)c3ccccc3)cc2C1=O	-6	73*	7	-1	2	0
O=C(Nc1ccccc1F)N1[C@H](CO)[C@@H]2c3ccccc3NC[C@@H]21	nt	3	7	-3	-1	0
COc1ccc(S(=O)(=O)Nc2ccc3c(c2)CC(=O)N([C@H](C)CO)C[C@H](C)[C@H](CN(C)C(=O)NC2CCCCC2)O3)cc1	nt	16	1	0	-2	0
O=c1ccc2[n+]([O-])c3ccc(O)cc3oc-2c1	3	-7	nt	nt	23*	1
C[C@H]1CN([C@@H](C)CO)C(=O)Cc2cc(NC(=O)Nc3ccc(F)cc3)ccc2O[C@H]1CN(C)Cc1ccc(-c2ccccc2)cc1	7	50*	-5	1	1	0
O=C(Cc1cccc(NC(=O)C2CCCN(C(=O)C3CCCC3)C2)c1)Nc1cccc(C(=O)N2CCOCC2)c1 (configuration not stated)	2	3	-5	1	-2	0
Cc1cc(-n2c(C)cc(C(=O)CSc3ncnc4ccccc34)c2C)no1	7	nt	6	2	nt	nt
Cc1ccc(S(=O)(=O)N2CC3(C)CN(S(=O)(=O)c4ccc(C)cc4)CC(C)(C2)C3O)cc1 (configuration not stated)	1	nt	-12	nt	nt	nt
Nc1nnc(CC(=O)N/N=C/c2ccccc2OCc2ccccc2F)s1	-2	3	nt	nt	-2	0
COc1ccc(S(=O)(=O)Nc2ccc3c(c2)CC(=O)N([C@@H](C)CO)C[C@@H](C)[C@@H](CN(C)C(=O)NC(C)C)O3)cc1	-2	7	-8	-3	-2	-1
